# Screens deposited in PubChem BioAssay by Broad Institute.
# E-sel inducer – induces E-selectin expression in human endothelial cells. P16581. HUVEC E-selectin immunofluorescence imaging; normalized: neutral wells 0, TNF-alpha wells 100. activation, % at 7.58 µM. 260,000 tested, 0.37% active;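 active = mean E-selectin-positive cell signal at least 10% of the positive control, reached in at least 60% of replicates, without over 20% cell loss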
# Target sequence (P16581 whole entry, looked up): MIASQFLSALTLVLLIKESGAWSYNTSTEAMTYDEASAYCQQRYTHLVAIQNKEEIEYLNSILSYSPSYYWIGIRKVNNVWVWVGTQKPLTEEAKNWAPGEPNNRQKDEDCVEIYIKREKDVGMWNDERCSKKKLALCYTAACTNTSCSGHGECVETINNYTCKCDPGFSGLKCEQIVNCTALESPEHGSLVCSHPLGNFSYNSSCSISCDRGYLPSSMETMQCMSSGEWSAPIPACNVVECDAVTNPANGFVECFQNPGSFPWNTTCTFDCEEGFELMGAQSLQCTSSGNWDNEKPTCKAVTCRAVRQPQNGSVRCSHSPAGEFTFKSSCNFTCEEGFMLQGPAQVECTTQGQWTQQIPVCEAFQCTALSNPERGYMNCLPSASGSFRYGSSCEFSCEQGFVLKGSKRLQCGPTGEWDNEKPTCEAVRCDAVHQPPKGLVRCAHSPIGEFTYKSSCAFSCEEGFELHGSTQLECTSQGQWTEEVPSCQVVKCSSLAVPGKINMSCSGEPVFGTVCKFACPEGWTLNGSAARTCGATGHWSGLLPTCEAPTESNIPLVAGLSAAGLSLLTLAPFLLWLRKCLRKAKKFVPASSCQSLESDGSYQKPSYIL
#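 Assay system: HUVEC primary endothelial cells. Input: 3,000 HUVEC seeded per well. Doses: one compound dose added by pin transfer. Read-out basis: % PE-positive cells. Benchmarks: TNF-alpha high, DMSO low. Detection: immunofluorescence imaging. Buffer or medium: EGM-2, gelatin.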
# EWS-Fli inh – blocks EWS/Fli oncoprotein-driven transcription; inhibition, % at 12.6 µM; 350,000 tested, 0.67% active; A673 NR0B1-luciferase reporter, viability-normalised; AID 651661;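 active = mean inhibition of at least 50% after viability correction, with every replicate also passing that limit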;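 note: firefly luciferase signal divided by Alamar Blue viability fluorescence both relative to DMSO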
# LGR2 antag – inhibitors of bursicon-induced Drosophila LGR2 receptor cAMP signaling; 380,000 tested, 0.35% active; AID 720647; HEK293 LGR2, CRE-luciferase, bursicon-stimulated, 4 h; inhibition, % at 9.99 µM;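 active = drop in luminescence signal, shown as inhibition above about 50% in the replicate tests, limit read from the data, passing the limit was not always enough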;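 note: agonist challenge used bursicon conditioned medium at about half maximal strength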
# Ecoli rRNA inh – inhibits bacterial ribosomal RNA function over humanized ribosomes | E. coli WT GFP vs humanized-ribosome RFP mutants, fluorescence, 24 h; active compounds read low; DMSO median 0, no signal -100 | GFP signal change (wild-type ribosome), % (no concentration beside the values) | 350,000 tested, 1.6% active;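 active = significant combined selectivity score with lowered wild-type GFP, culture density cut under 30%, mutant RFP and density less affected; inactive = any of these conditions unmet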
# An asterisk follows results filed as active; ? = inconclusive; nt = no result shown. Compounds with a hit are over-represented: about 2.4% of the library has one in this group of screens.
SMILES,E-sel inducer,EWS-Fli inh,LGR2 antag,Ecoli rRNA inh
O=C(c1ccc(S(=O)(=O)N2CCCC2)cc1)N1CCCCCC1,1.9,4.4,-2.2,15.5
O=C(O)c1cc(N/N=C/c2ccc3c(c2)OCO3)ccc1Cl,0.0,2.9,nt,nt
C[C@@H]1CCCCO[C@@H](CN(C)C(=O)Nc2cccc3ccccc23)[C@H](C)CN([C@@H](C)CO)C(=O)c2cc(NS(=O)(=O)c3ccc(F)cc3)ccc2O1,-0.2,2.5,-8.7,5.7
C[C@@H]1CCCCO[C@H](CN(C)S(=O)(=O)c2cn(C)cn2)[C@@H](C)CN([C@H](C)CO)C(=O)c2cc(NS(=O)(=O)c3ccccc3)ccc2O1,0.0,-5.2,0.5,3.8
O=C(COc1cc2oc(=O)c3c(c2cc1Cl)CCCC3)NCC1CCC(C(=O)O)CC1 (stereo unspecified),nt,2.4,-15.3,-22.9*
C[C@@H]1CN(C)C(=O)Cc2ccccc2O[C@@H]1CN(C)C,nt,nt,nt,0.2
CC(=O)c1cccc(NC(=O)C2=CC(c3ccco3)=NS(=O)(=O)N2C)c1,nt,-17.8,12.3,3.9
CCC(=O)N1C[C@H](C)[C@@H](OC)CN(C)C(=O)c2cc(NC(=O)c3ccc(F)cc3)ccc2OC[C@@H]1C,0.2,-3.8,-3.7,0.3
CCOc1cc(CNc2ccc(OC)cc2)cc(Br)c1OCC(=O)NC(C)(C)C,nt,nt,8.5,-25.4*
C[C@@H]1CCCCO[C@@H](CN(C)Cc2ccc(C(=O)Nc3ccccc3N)cc2)[C@@H](C)CN([C@@H](C)CO)C(=O)c2cc(N(C)C)ccc2O1,nt,nt,nt,3.8
CN(CCOc1ccccc1)CCOc1ccccc1,-0.2,0.3,3.8,2.1
C[C@H](CO)N1C[C@H](C)[C@H](CN(C)Cc2ccc(C(=O)Nc3ccccc3N)cc2)Oc2c(NC(=O)c3ccncc3)cccc2C1=O,0.0,15.8,-20.5,1.1
CN1C(=O)c2ccccc2OC1(C)Cc1ccccc1 (stereo unspecified),1.7,11.3,6.6,-20.8*
Cc1cccc(Oc2coc3cc(OC(=O)c4cncc(Br)c4)ccc3c2=O)c1,nt,-14.6,-4.1,-17.5*
CC1(c2nnc(-c3ccccc3)o2)CC(c2c(Cl)cccc2Cl)=NO1 (stereo unspecified),-0.1,-7.1,33.6,-28.6*
Cc1cc2ccccn2c1C(=O)c1cc([N+](=O)[O-])cc([N+](=O)[O-])c1,nt,14.3,11.2,14.4
CCC1(O)C(=O)OCc2c1cc1n(c2=O)Cc2cc3c(N)cccc3nc2-1 (stereo unspecified),-0.3,54.7*,98.0*,3.3
CCNC(=S)N/N=C/c1ccc(C(=O)O)cc1,0.6,-1.6,21.2,7.7
CCOC(=O)CN(C)Cc1cn(C)nc1-c1ccc(Oc2ccccc2)cc1,0.1,9.4,11.1,-19.5*
CC(C)NC(=O)Nc1cccc2c1O[C@@H](CN(C)Cc1ccccc1)[C@@H](C)CN([C@@H](C)CO)C2=O,-0.1,-1.9,-2.0,0.9
CCS(=O)(=O)c1ncc(Cl)c(C(=O)Nc2ccc(C)cc2)n1,nt,64.8*,0.2,-57.1
C[C@@H]1CN([C@H](C)CO)C(=O)c2cccc(NC(=O)C3CCOCC3)c2O[C@H]1CN(C)C(=O)Nc1ccc(F)cc1,9.2,2.5,11.2,6.3
CCOc1cccc(/C=N/NC(=S)Nc2ccccc2[N+](=O)[O-])c1O,nt,30.7,83.5*,2.2
O=C(/C=C/c1cccc(F)c1)Nc1cc(S(=O)(=O)N2CCOCC2)ccc1Cl,nt,8.9,1.6,-16.6*
CCOc1ccc(-n2c(-c3ccccc3)c[n+]3c2CCCCC3)cc1,-0.1,31.3,6.4,-43.0*
SMILES,E-sel inducer,EWS-Fli inh,LGR2 antag,Ecoli rRNA inh
COc1cc(NC(=O)Cn2ncc(Cl)c(Cl)c2=O)c(C)cc1[N+](=O)[O-],0.1,75.9*,104.5*,7.5
COc1ccc(S(=O)(=O)N2CCN(Cc3ccccc3OC)CC2)cc1,-0.2,-26.5,-15.2,-8.1
O=C(CCCN1C(=O)/C(=C\c2ccccc2)SC1=S)Nc1ccc(O)cc1C(=O)O,nt,-0.3,-2.0,-20.7*
COc1ccc(CC(=O)O/N=C(\N)c2ccc(C)cc2)cc1,0.1,-73.6,-83.5,-21.7*
Cc1c(C#N)c(NC(=O)CCl)n(Cc2ccc(F)cc2)c1C,41.7*,37.4,-2.5,10.8
Cc1cccc(/C(N)=N/OC(=O)c2ccco2)c1,nt,nt,?,5.8
O=C(NN=Cc1ccc(O)cc1)c1ccccc1NS(=O)(=O)c1cccs1,0.8,-16.6,-4.1,-37.2*
O=c1[nH]c(CSc2ccccn2)nc2c1oc1ccccc12,nt,28.0,80.0*,12.6
CCN(Cc1ccccc1)C(=O)C1CCN(c2ncnc3c2nc2n3CCCCC2)CC1,nt,1.3,9.5,-25.3*
COC(=O)c1ccc(CN2CC(=O)N3[C@H](C2)[C@H](c2ccc(Br)cc2)[C@@H]3CO)cc1,nt,nt,nt,-4.5
O=[N+]([O-])c1cccnc1S(=O)(=O)c1ccccc1,nt,43.7,11.5,8.1
COc1ccc(S(=O)(=O)Nc2cccc3c2O[C@H](CN(C)C(=O)Nc2c(C)noc2C)[C@H](C)CN([C@@H](C)CO)C3=O)cc1,63.4*,-3.9,11.3,-1.3
COc1ccc(S(=O)(=O)Nc2ccc3c(c2)C(=O)N([C@@H](C)CO)C[C@@H](C)[C@H](CN(C)C(=O)Nc2cccc4ccccc24)O3)cc1,0.9,-7.8,-0.9,-10.4
Cc1cc2nnc(SCC(=O)NCc3ccco3)n2c2ccccc12,-0.4,51.3*,2.0,-5.2
CNC(=O)C[C@H]1CC[C@H]2[C@@H](COc3ccc(NC(=O)c4cccc(F)c4)cc3C(=O)N2C)O1,91.9*,0.8,10.4,1.9
C[C@H]1CN([C@@H](C)CO)C(=O)Cc2cc(NS(=O)(=O)c3ccc(Cl)cc3)ccc2O[C@@H]1CN(C)C,nt,4.5,-6.9,1.2
COCCNC(=S)N(CCc1c(C)[nH]c2ccc(OC)cc12)Cc1ccco1,0.3,9.9,21.1,12.6
C=CCNC(=S)NC(=O)c1oc2ccccc2c1C,48.8*,-96.6,-97.2,13.9
CN1/C(=C\C(=O)c2cccnc2)Sc2ccccc21,nt,-124.8,-50.4,-24.0
COc1ccc(S(=O)(=O)N(C)C[C@@H]2Oc3ccc(NC(=O)Nc4c(C)noc4C)cc3C(=O)N([C@@H](C)CO)C[C@@H]2C)cc1,-1.0,-4.5,-7.4,-1.7
C[C@@H]1CN([C@H](C)CO)C(=O)Cc2cc(NC(=O)C3CC3)ccc2O[C@@H]1CN(C)Cc1ccccc1,0.3,-11.1,-1.1,-2.6
O=C(O)c1cc(N/N=C/c2ccc3c(c2)OCCO3)ccc1Cl,nt,45.8,70.9*,-5.1
O=C(COC(=O)c1ccc(O)cc1O)Nc1ccc2ccccc2c1,-0.3,-64.7,-9.2,-34.6
O=C(COc1ccc(Br)cc1)NCc1ccccn1,nt,10.3,6.0,6.1
CCc1cccc(C)c1NC(=O)CCCN1C(=O)NC(C)(C)C1=O,26.6*,6.3,2.5,5.6
O=C(NC(=S)Nc1ccc(Br)c(Cl)c1)C1CC1,nt,5.9,-1.3,-27.4*
